ChEMBL document CHEMBL1158040, “Biological activities and 3D QSAR studies of a series of Delisea pulchra (cf. fimbriata) derived natural products” (J Nat Prod, 2006)
Converted amounts (≈) assume the structure as drawn. The source made the active and inactive calls. The rule behind the calls is not given here.

Assays:
Bacillus subtilis [1] = assay: Antimicrobial activity against Bacillus subtilis at 5 ug; format: functional, organism-based
Procedure, shortened: (§1)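 Direct bioautography: each compound is spotted onto TLC plates and the solvent evaporated. The test organism is then grown directly on the plate. Growth inhibition is scored at the spot as active (+) or very active (++). Where a number is given, it is the radius in mm of the inhibition zone around the spot.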

Micrococcus luteus [2] = assay: Antimicrobial activity against Micrococcus luteus at 10 ug; format: functional, organism-based; procedure, shortened: as §1
Micrococcus luteus [3] = assay: Antimicrobial activity against Micrococcus luteus at 0.1 ug; format: functional, organism-based; procedure, shortened: as §1
[4] = molecular target: Human immunodeficiency virus type 1 reverse transcriptase (Human immunodeficiency virus 1, UniProt Q72547); assay: Inhibition of HIV1 RT at 200 uM
Procedure, shortened: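 HIV-1 reverse transcriptase inhibition was measured in an ELISA-based system.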

Penicillium oxalicum [5] = assay: Antimicrobial activity against Penicillium oxalicum at 10 ug; format: functional; conditions: read-out: IZ; procedure, shortened: as §1
Penicillium oxalicum [6] = assay: Antimicrobial activity against Penicillium oxalicum at 1 ug; format: functional; conditions: read-out: IZ; procedure, shortened: as §1
Penicillium oxalicum [7] = assay: Antimicrobial activity against Penicillium oxalicum at 0.1 ug; format: functional; conditions: for zone of inhibition at 0.1 µg/disc: read-out: IZ; procedure, shortened: as §1
Bacillus subtilis [8] = assay: Antimicrobial activity against Bacillus subtilis at 10 ug; format: functional, organism-based; procedure, shortened: as §1
Micrococcus luteus [9] = assay: Antimicrobial activity against Micrococcus luteus at 5 ug; format: functional, organism-based; procedure, shortened: as §1
Penicillium oxalicum [10] = assay: Antimicrobial activity against Penicillium oxalicum at 5 ug; format: functional; conditions: read-out: IZ; procedure, shortened: as §1
Bacillus subtilis [11] = assay: Antimicrobial activity against Bacillus subtilis at 0.1 ug; format: functional, organism-based; procedure, shortened: as §1
Escherichia coli [12] = assay: Antimicrobial activity against Escherichia coli at 0.1 ug; format: functional, organism-based; procedure, shortened: as §1
LNCaP = assay: Cytotoxicity against human LNCAP cells; format: functional; conditions: read-out: ED50 (the source's name)
Escherichia coli [13] = assay: Antimicrobial activity against Escherichia coli at 10 ug; format: functional, organism-based; procedure, shortened: as §1
KB [14] = assay: Cytotoxicity against human KB cells; format: functional; conditions: read-out: ED50 (the source's name)
KB [15] = assay: Cytotoxicity against vinblastine-sensitive human KB cells; format: functional; conditions: read-out: ED50 (the source's name)
KB [16] = assay: Cytotoxicity against vinblastine-resistant human KB cells; format: functional; conditions: read-out: ED50 (the source's name)
Procedure, shortened: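 The vinblastine-resistant KB-V1 line was tested both with and without added vinblastine in the cultured tumour-cell cytotoxicity panel. Results are reported as ED50.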

Escherichia coli [17] = assay: Antimicrobial activity against Escherichia coli at 5 ug; format: functional, organism-based; procedure, shortened: as §1
Lu1 = assay: Cytotoxicity against human Lu1 cells; format: functional; conditions: read-out: ED50 (the source's name)
ZR-75-1 = assay: Cytotoxicity against human ZR-75-1 cells; format: functional; conditions: read-out: ED50 (the source's name)
Plasmodium falciparum [18] = assay: Antimalarial activity against chloroquine-resistant Plasmodium falciparum W2; format: functional, organism-based
Procedure, shortened: (§2)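 In vitro growth inhibition of Plasmodium falciparum clones D6 (chloroquine-sensitive) and W2 (chloroquine-resistant); IC50 reported in μg/mL.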

Micrococcus luteus [19] = assay: Antimicrobial activity against Micrococcus luteus at 1 ug; format: functional, organism-based; procedure, shortened: as §1
[20] = Selectivity index, ratio of IC50 for human KB cells to IC50 for Plasmodium falciparum D6; format: toxicity, cell-based; conditions: KB cells versus Plasmodium falciparum D6, read-out: Ratio IC50
Procedure, shortened: (§3)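 Plasmodium falciparum clones were assayed in vitro: D6 (chloroquine-sensitive) and W2 (chloroquine-resistant). IC50 is in μg/mL. The selectivity index is the ratio of the antimalarial to the cytotoxic activity.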

Bacillus subtilis [21] = assay: Antimicrobial activity against Bacillus subtilis at 1 ug; format: functional, organism-based; procedure, shortened: as §1
[22] = Inhibition of TK assessed as residual activity at 200 ug/ml
Procedure, shortened: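 The enzyme was tyrosine kinase p56lck, with test compounds at 200 μg/mL. The read-out is the remaining enzyme activity.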

Plasmodium falciparum [23] = assay: Antimalarial activity against chloroquine-sensitive Plasmodium falciparum D6; format: functional, organism-based; procedure, shortened: as §2
Escherichia coli [24] = assay: Antimicrobial activity against Escherichia coli at 1 ug; format: functional, organism-based; procedure, shortened: as §1
[25] = Selectivity index, ratio of IC50 for human KB cells to IC50 for Plasmodium falciparum W2; format: toxicity, cell-based; conditions: KB cells versus Plasmodium falciparum W2, read-out: Ratio IC50; procedure, shortened: as §3
Penicillium oxalicum [26] = assay: Antimicrobial activity against Penicillium oxalicum at 0.01 ug; format: functional; conditions: for zone of inhibition at 0.01 µg/disc: read-out: IZ; procedure, shortened: as §1
[27] = Inhibition of PKC
Monocyte [28] = assay: Inhibition of LPS-stimulated IL1 production in human monocytes; format: functional, cell-based
Monocyte [29] = assay: Inhibition of IL1 biosynthesis in human monocytes; format: functional, cell-based

| SMILES | Activity (Bacillus subtilis [1]) | Activity (Micrococcus luteus [2]) | Activity (Micrococcus luteus [3]) | IC50 [4] | zone of inhibition at 10 µg/disc (Penicillium oxalicum [5]) | zone of inhibition at 1 µg/disc (Penicillium oxalicum [6]) | Activity (Bacillus subtilis [8]) | Activity (Micrococcus luteus [9]) | zone of inhibition at 5 µg/disc (Penicillium oxalicum [10]) | Activity (Escherichia coli [12]) | EC50 (LNCaP) | Activity (Escherichia coli [13]) | EC50 (KB [14]) | Activity (Escherichia coli [17]) | IC50 (Plasmodium falciparum [18]) | Activity (Micrococcus luteus [19]) | selectivity ratio [20] | Activity (Bacillus subtilis [21]) | IC50 (Plasmodium falciparum [23]) | Activity (Escherichia coli [24]) | further results |
| --- | --- | --- | --- | --- | --- | --- | --- | --- | --- | --- | --- | --- | --- | --- | --- | --- | --- | --- | --- | --- | --- |
| CCC[C@@H](O)C1=C(Br)/C(=C/I)OC1=O | Active | Active | inactive | 700 µM | 20 mm | 12 mm | Active | Active | 18 mm | inactive | < 0.1 µg/mL | Active | 0.4 µg/mL (≈ 1.07 µM) | Active | > 10 µg/mL | Active | < 1 | inactive | 6.8 µg/mL (≈ 18.2 µM) | Active | zone of inhibition at 0.1 µg/disc (Penicillium oxalicum [7]): 4 mm; Activity (Bacillus subtilis [11]): inactive; EC50 (KB [15]): 4.1 µg/mL (≈ 11 µM); EC50 (KB [16]): 0.3 µg/mL (≈ 0.804 µM); EC50 (Lu1): 1.3 µg/mL (≈ 3.49 µM); EC50 (ZR-75-1): 0.3 µg/mL (≈ 0.804 µM); Activity [22]: 4.2% |
| OC(c1cc(C(F)(F)F)nc2c(C(F)(F)F)cccc12)C1CCCCN1 (centres undefined) [MEFLOQUINE] |  |  |  |  |  |  |  |  |  |  |  |  | 3.5 µg/mL (≈ 9.25 µM) |  | 0.001 µg/mL (≈ 0.00264 µM) |  | 710 |  | 0.005 µg/mL (≈ 0.0132 µM) |  | selectivity ratio [25]: 4380 |
| CCC[C@@H](OC(C)=O)C1=C(Br)/C(=C/I)OC1=O | Active | Active | Active | 700 µM | 17 mm | 9 mm | Active | Active | 21 mm | inactive | 2 µg/mL (≈ 4.82 µM) | Active | 0.1 µg/mL (≈ 0.241 µM) | Active | > 10 µg/mL | Active | < 1 | Active | 4.6 µg/mL (≈ 11.1 µM) | inactive | Activity (Penicillium oxalicum [26]): inactive; zone of inhibition at 0.1 µg/disc (Penicillium oxalicum [7]): 6 mm; Activity (Bacillus subtilis [11]): inactive; EC50 (KB [15]): 3.6 µg/mL (≈ 8.67 µM); EC50 (KB [16]): 0.2 µg/mL (≈ 0.482 µM); EC50 (Lu1): 1.5 µg/mL (≈ 3.61 µM); EC50 (ZR-75-1): < 0.1 µg/mL |
| CCC(CCC(=O)C(Br)=C(Br)Br)OC(C)=O (centres undefined) | Active | inactive |  |  | 8 mm | 6 mm | Active | inactive | 9 mm | inactive |  | Active |  | Active |  | inactive |  | inactive |  | inactive | Activity (Penicillium oxalicum [26]): inactive; Activity (Penicillium oxalicum [7]): inactive; IC50 [27]: ≥ 200 µM; IC50 (Monocyte [28]): 2000 nM; IC50 (Monocyte [29]): 2000 nM; Activity [22]: 31.7% |
| CCC[C@@H](OC(C)=O)C1=C(Br)C(=C(Br)Br)OC1=O | Active | Active | Active | 700 µM | 12 mm | 10 mm | Active | Active | 14 mm | inactive | 2.1 µg/mL (≈ 4.7 µM) | Active | 0.3 µg/mL (≈ 0.671 µM) | Active | 9.1 µg/mL (≈ 20.4 µM) | Active | < 1 | Active | 2.2 µg/mL (≈ 4.92 µM) | inactive | zone of inhibition at 0.01 µg/disc (Penicillium oxalicum [26]): 3 mm; zone of inhibition at 0.1 µg/disc (Penicillium oxalicum [7]): 6 mm; EC50 (KB [15]): 0.5 µg/mL (≈ 1.12 µM); EC50 (KB [16]): 3.5 µg/mL (≈ 7.83 µM); EC50 (Lu1): 1.1 µg/mL (≈ 2.46 µM); EC50 (ZR-75-1): < 0.1 µg/mL; selectivity ratio [25]: < 1; Activity [22]: 1.9% |
| CCC[C@@H](O)C1=C(Br)/C(=C/Cl)OC1=O | Active | Active | inactive | 700 µM | 22 mm | 14 mm | Active | Active | 18 mm | Active | 3 µg/mL (≈ 10.7 µM) | Active | 0.4 µg/mL (≈ 1.42 µM) | Active | > 10 µg/mL | Active | < 1 | Active | 5.9 µg/mL (≈ 21 µM) | Active | zone of inhibition at 0.1 µg/disc (Penicillium oxalicum [7]): 6 mm; Activity (Bacillus subtilis [11]): inactive; EC50 (KB [15]): 1.2 µg/mL (≈ 4.26 µM); EC50 (KB [16]): 1.4 µg/mL (≈ 4.97 µM); EC50 (Lu1): 1 µg/mL (≈ 3.55 µM); EC50 (ZR-75-1): 0.4 µg/mL (≈ 1.42 µM); Activity [22]: 1.9% |
| CCC[C@@H](O)C1=C(Br)C(=C(Br)Br)OC1=O | Active | Active | Active | 700 µM | 20 mm | 17 mm | Active | Active | 23 mm | inactive | 6.7 µg/mL (≈ 16.5 µM) | Active | 0.5 µg/mL (≈ 1.23 µM) | Active | > 10 µg/mL | Active | < 1 | Active | 2.8 µg/mL (≈ 6.92 µM) | inactive | zone of inhibition at 0.01 µg/disc (Penicillium oxalicum [26]): 4 mm; EC50 (KB [15]): 0.6 µg/mL (≈ 1.48 µM); EC50 (KB [16]): 9.5 µg/mL (≈ 23.5 µM); EC50 (Lu1): 1.7 µg/mL (≈ 4.2 µM); EC50 (ZR-75-1): 0.3 µg/mL (≈ 0.741 µM); Activity [22]: 4.5% |
| C[C@@H]1CC[C@H]2[C@@H](C)C(=O)O[C@@H]3O[C@@]4(C)CC[C@@H]1[C@]32OO4 [ARTEMISININ] |  |  |  |  |  |  |  |  |  |  |  |  | > 20 µg/mL |  | 0.006 µg/mL (≈ 0.0213 µM) |  | > 18200 |  | 0.001 µg/mL (≈ 0.00354 µM) |  | selectivity ratio [25]: > 3280 |
| C=C[C@H]1CN2CC[C@H]1C[C@H]2[C@H](O)c1ccnc2ccc(OC)cc12 [QUININE] |  |  |  |  |  |  |  |  |  |  |  |  | > 20 µg/mL |  | 0.029 µg/mL (≈ 0.0894 µM) |  | > 1830 |  | 0.011 µg/mL (≈ 0.0339 µM) |  | selectivity ratio [25]: > 700 |
